Laboratory results published in ChEMBL document CHEMBL3745642, “Structure-Activity Relationships of Novel Tryptamine-Based Inhibitors of Bacterial Transglycosylase” (J Med Chem, 2015).

tested on: Escherichia coli; assay: Inhibition of transglycosylase activity of Escherichia coli PBP1b assessed as remaining activity at 500 uM incubated for 30 mins by continous fluorescence assay; conditions: not given
Outline: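 Continuous fluorescence TG assay at 30 °C with purified E. coli PBP1b (100 nM) and dansyl-lipid II (10 µM) plus 1 U muramidase (Cellosyl). Fluorescence (ex 355/em 536 nm) read for 30 min. Relative activity measured with compound at 500 µM.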

Structure (SMILES) | Activity [%]
N=C(N)NCCc1cn(Cc2ccccc2)c2ccccc12 | 73
COc1ccc2c(c1)c(CCN)cn2Cc1ccc(Cl)c(Cl)c1.Cl | 24
NCCc1cn(Cc2ccc(F)cc2)c2ccccc12 | 97
CSc1ccc2c(c1)c(CCN)c(C)n2Cc1ccccc1 | 31
Cl.N=C(N)NCCc1cn(Cc2ccc(Cl)c(Cl)c2)c2ccccc12 | 1
COc1ccc(Cn2cc(CCN)c3ccccc32)cc1 | 80
Cl.N=C(N)NCCc1cn(Cc2ccc(F)c(F)c2)c2ccccc12 | 10
N#Cc1cccc(Cn2cc(CCN)c3ccccc32)c1 | 94
COc1ccc2c(c1)c(CCN)c(C)n2Cc1ccc(Cl)c(Cl)c1.Cl | 5
COc1ccc2c(c1)c(CCNC(=N)N)cn2Cc1ccc(F)c(F)c1 | 28
COc1cccc(Cn2cc(CCNC(=N)N)c3ccccc32)c1 | 55
N#Cc1cccc(Cn2cc(CCNC(=N)N)c3ccccc32)c1 | 79
CSc1ccc2c(c1)c(CCN)c(C)n2Cc1ccc(Cl)c(Cl)c1 [listing 1 of 3 here] | 1
NCCc1cn(Cc2ccccc2)c2ccccc12 | 93

target: T1, Penicillin-binding protein 2 (Staphylococcus aureus, UniProt Q53729); assay: Inhibition of Staphylococcus aureus PBP2 transglycosylase activity after 30 mins by continous fluorescence assay; conditions: not given
T1 sequence (Q53729 whole entry): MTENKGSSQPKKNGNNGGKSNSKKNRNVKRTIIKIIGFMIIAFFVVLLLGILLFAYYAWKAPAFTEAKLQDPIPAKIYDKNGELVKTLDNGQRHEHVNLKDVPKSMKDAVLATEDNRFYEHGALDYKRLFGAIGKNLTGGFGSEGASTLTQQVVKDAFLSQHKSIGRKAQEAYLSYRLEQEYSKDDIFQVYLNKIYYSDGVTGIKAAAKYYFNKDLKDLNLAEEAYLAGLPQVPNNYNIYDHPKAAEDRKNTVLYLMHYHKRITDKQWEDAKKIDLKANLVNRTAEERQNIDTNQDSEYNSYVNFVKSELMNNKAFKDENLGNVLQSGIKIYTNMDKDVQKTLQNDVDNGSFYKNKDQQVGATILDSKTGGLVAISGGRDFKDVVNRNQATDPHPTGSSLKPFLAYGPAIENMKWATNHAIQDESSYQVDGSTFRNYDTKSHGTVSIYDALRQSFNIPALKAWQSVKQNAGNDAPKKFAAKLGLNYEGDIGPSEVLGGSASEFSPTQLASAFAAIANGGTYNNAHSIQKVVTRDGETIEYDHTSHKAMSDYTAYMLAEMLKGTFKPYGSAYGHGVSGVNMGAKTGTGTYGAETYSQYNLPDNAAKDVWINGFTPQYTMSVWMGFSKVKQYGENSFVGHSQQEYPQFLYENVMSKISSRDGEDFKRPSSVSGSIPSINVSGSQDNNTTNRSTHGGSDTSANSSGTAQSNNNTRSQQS

Structure (SMILES) | IC50 [µM]
CSc1ccc2c(c1)c(CCN)c(C)n2Cc1ccc(Cl)c(Cl)c1 [listing 2 of 3 here] | 20.7

tested on: HEK293; assay: Cytotoxicity against HEK293 cells assessed as reduction in cell viability at 8 ug/ml after 24 hrs by MTS assay; assay type: cell-based; conditions: human, hek293, 24 h
Outline: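 HEK293 cells grown in DMEM with 10% FBS, 2 mM glutamine and penicillin/streptomycin at 37 °C, 5% CO2. Cells seeded at 2×10^4 per well and allowed to adhere 24 h. Compound added at 8 µg/mL final from an 8 mg/mL DMSO stock, with vehicle controls, in triplicate for 24 h. Metabolic activity read by MTS (CellTiter 96 AQueous One).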

Structure (SMILES) | Activity
CSc1ccc2c(c1)c(CCN)c(C)n2Cc1ccc(Cl)c(Cl)c1 [listing 2 of 3 here] | Toxic
COc1ccc2c(c1)c(CCN)cn2Cc1ccc(Cl)c(Cl)c1.Cl | Toxic
Cl.N=C(N)NCCc1cn(Cc2ccc(Cl)c(Cl)c2)c2ccccc12 | Non-toxic
Cl.N=C(N)NCCc1cn(Cc2ccc(F)c(F)c2)c2ccccc12 | Non-toxic
COc1ccc2c(c1)c(CCN)c(C)n2Cc1ccc(Cl)c(Cl)c1.Cl | Toxic

tested on: Escherichia coli; assay: Antibacterial activity against Escherichia coli ATCC 8739 assessed as no visual turbidity by broth microdilution method; assay type: functional; conditions: not given
Outline: (§1)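 Broth microdilution in Mueller-Hinton broth following the EUCAST/CLSI procedure. Compounds were made as 10 mg/mL DMSO stocks, diluted 20-fold in broth just before use. Inoculum: colonies suspended to 0.5 McFarland (~1×10^8 CFU/mL) in 0.085% NaCl, then diluted 100-fold in broth. MIC is the lowest dilution with no visible turbidity.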

Structure (SMILES) | MIC [µM]
CSc1ccc2c(c1)c(CCN)c(C)n2Cc1ccc(Cl)c(Cl)c1 [listing 2 of 3 here] | 616
COc1ccc2c(c1)c(CCN)cn2Cc1ccc(Cl)c(Cl)c1.Cl | 166
CSc1ccc2c(c1)c(CCN)c(C)n2Cc1ccccc1 | 369
Cl.N=C(N)NCCc1cn(Cc2ccc(Cl)c(Cl)c2)c2ccccc12 | 40
Cl.N=C(N)NCCc1cn(Cc2ccc(F)c(F)c2)c2ccccc12 | 44
COc1ccc2c(c1)c(CCN)c(C)n2Cc1ccc(Cl)c(Cl)c1.Cl | 20
COc1ccc2c(c1)c(CCNC(=N)N)cn2Cc1ccc(F)c(F)c1 | 81
COc1cccc(Cn2cc(CCNC(=N)N)c3ccccc32)c1 | 73

target: not listed separately; assay: Inhibition of Thermotoga maritima PBP1A transglycosylase activity after 30 mins by continous fluorescence assay; conditions: not given

Structure (SMILES) | IC50 [µM]
CSc1ccc2c(c1)c(CCN)c(C)n2Cc1ccc(Cl)c(Cl)c1 [listing 2 of 3 here] | 56

target: not listed separately; assay: Inhibition of Enterococcus hirae PBP2 transglycosylase activity after 30 mins by continous fluorescence assay; conditions: not given

Structure (SMILES) | IC50 [µM]
CSc1ccc2c(c1)c(CCN)c(C)n2Cc1ccc(Cl)c(Cl)c1 [listing 2 of 3 here] | 33

tested on: Enterococcus faecium; assay: Antibacterial activity against Enterococcus faecium ATCC 19434 assessed as no visual turbidity by broth microdilution method; assay type: functional; conditions: not given; outline: as §1

Structure (SMILES) | MIC [µM]
CSc1ccc2c(c1)c(CCN)c(C)n2Cc1ccc(Cl)c(Cl)c1 [listing 2 of 3 here] | 76
COc1ccc2c(c1)c(CCN)cn2Cc1ccc(Cl)c(Cl)c1.Cl | 83
CSc1ccc2c(c1)c(CCN)c(C)n2Cc1ccccc1 | 92
Cl.N=C(N)NCCc1cn(Cc2ccc(Cl)c(Cl)c2)c2ccccc12 | 10
Cl.N=C(N)NCCc1cn(Cc2ccc(F)c(F)c2)c2ccccc12 | 88
COc1ccc2c(c1)c(CCN)c(C)n2Cc1ccc(Cl)c(Cl)c1.Cl | 20
COc1ccc2c(c1)c(CCNC(=N)N)cn2Cc1ccc(F)c(F)c1 | 324
COc1cccc(Cn2cc(CCNC(=N)N)c3ccccc32)c1 | 293

tested on: Staphylococcus aureus; assay: Antibacterial activity against methicillin-resistant Staphylococcus aureus ATCC 43300 assessed as no visual turbidity by broth microdilution method; assay type: functional; conditions: not given
Outline: (§2)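 Mueller-Hinton broth microdilution per EUCAST/CLSI, 200 µL final volume. Compounds taken from 10 mg/mL DMSO stocks and diluted 20-fold in broth just before use. Inoculum was colonies from overnight plates, adjusted to 0.5 McFarland (about 1.10^8 CFU/mL) in 0.085% NaCl, then diluted 100-fold in broth. MIC was the lowest dilution with no visible turbidity.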

Structure (SMILES) | MIC [µM]
CSc1ccc2c(c1)c(CCN)c(C)n2Cc1ccc(Cl)c(Cl)c1 [listing 2 of 3 here] | 9.6
COc1ccc2c(c1)c(CCN)cn2Cc1ccc(Cl)c(Cl)c1.Cl | 83
CSc1ccc2c(c1)c(CCN)c(C)n2Cc1ccccc1 | 184
Cl.N=C(N)NCCc1cn(Cc2ccc(Cl)c(Cl)c2)c2ccccc12 | 20
Cl.N=C(N)NCCc1cn(Cc2ccc(F)c(F)c2)c2ccccc12 | 88
COc1ccc2c(c1)c(CCN)c(C)n2Cc1ccc(Cl)c(Cl)c1.Cl | 40
COc1ccc2c(c1)c(CCNC(=N)N)cn2Cc1ccc(F)c(F)c1 | 162
COc1cccc(Cn2cc(CCNC(=N)N)c3ccccc32)c1 | 146

tested on: not listed separately; assay: Inhibition of transglycosylase activity of Escherichia coli PBP1b incubated for 30 mins by continous fluorescence assay; conditions: not given

Structure (SMILES) | IC50 [µM]
CSc1ccc2c(c1)c(CCN)c(C)n2Cc1ccc(Cl)c(Cl)c1 [listing 3 of 3 here] | 21
CSc1ccc2c(c1)c(CCN)c(C)n2Cc1ccc(Cl)c(Cl)c1 [listing 2 of 3 here] | 29
COc1ccc2c(c1)c(CCN)cn2Cc1ccc(Cl)c(Cl)c1.Cl | 193
CSc1ccc2c(c1)c(CCN)c(C)n2Cc1ccccc1 | > 250
Cl.N=C(N)NCCc1cn(Cc2ccc(Cl)c(Cl)c2)c2ccccc12 | 51
Cl.N=C(N)NCCc1cn(Cc2ccc(F)c(F)c2)c2ccccc12 | 97
COc1ccc2c(c1)c(CCN)c(C)n2Cc1ccc(Cl)c(Cl)c1.Cl | 104
COc1ccc2c(c1)c(CCNC(=N)N)cn2Cc1ccc(F)c(F)c1 | > 250
COc1cccc(Cn2cc(CCNC(=N)N)c3ccccc32)c1 | > 250

tested on: not listed separately; assay: Inhibition of Staphylococcus aureus mtgA after 30 mins by continous fluorescence assay; conditions: not given

Structure (SMILES) | IC50 [µM]
CSc1ccc2c(c1)c(CCN)c(C)n2Cc1ccc(Cl)c(Cl)c1 [listing 2 of 3 here] | 27

tested on: Staphylococcus aureus; assay: Antibacterial activity against Staphylococcus aureus ATCC 25923 assessed as no visual turbidity by broth microdilution method; assay type: functional; conditions: not given; outline: as §2

Structure (SMILES) | MIC [µg/mL]
CSc1ccc2c(c1)c(CCN)c(C)n2Cc1ccc(Cl)c(Cl)c1 [listing 2 of 3 here] | 16

same assay, conditions: read-out: MIC

Structure (SMILES) | MIC [µM]
COc1ccc2c(c1)c(CCN)cn2Cc1ccc(Cl)c(Cl)c1.Cl | 83
CSc1ccc2c(c1)c(CCN)c(C)n2Cc1ccccc1 | 92
Cl.N=C(N)NCCc1cn(Cc2ccc(Cl)c(Cl)c2)c2ccccc12 | 20
Cl.N=C(N)NCCc1cn(Cc2ccc(F)c(F)c2)c2ccccc12 | 44
COc1ccc2c(c1)c(CCN)c(C)n2Cc1ccc(Cl)c(Cl)c1.Cl | 20
COc1ccc2c(c1)c(CCNC(=N)N)cn2Cc1ccc(F)c(F)c1 | 81
COc1cccc(Cn2cc(CCNC(=N)N)c3ccccc32)c1 | 73
